According to ChEMBL document CHEMBL1138132, “Cyclic urea derivatives as potent NK1 selective antagonists. Part II: Effects of fluoro and benzylic methyl substitutions” (Bioorg Med Chem Lett, 2006):
pKi: −log10 of the molar value. Converted amounts (≈) assume the structure as drawn.

How the values were obtained:
[1] = test system: Meriones unguiculatus; assay: Inhibition of Mongolian gerbil foot-tapping at 2 h time point at 1 mg/kg, po; format: functional
Procedure, shortened: (§1)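 Female Mongolian gerbils dosed orally at 1 mg/kg in 0.4% methylcellulose in distilled water at set pretreatment times (2, 4 or 6 h) before icv injection of NK1 agonist GR73632 (3 pmol in 5 µl) under anesthesia. After recovery, animals were placed in clear boxes and duration of hind-foot tapping was timed over 5 min; expressed as % inhibition.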

[2] = test system: Meriones unguiculatus; assay: Inhibition of Mongolian gerbil foot-tapping at 4 hr time point at 1 mg/kg, po; format: functional; procedure, shortened: as §1
[3] = molecular target: T1, Substance-P receptor (Homo sapiens, UniProt P25103); assay: Displacement of [3H]-Sar-Met Substance P from recombinant human NK1 receptor in CHO cells; format: cell-based
Procedure, shortened: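 Membranes from CHO cells expressing recombinant human NK1 receptor; [3H]-Sar-Met Substance P radioligand at concentrations near its experimentally derived Kd. Ki calculated by Cheng–Prusoff equation; values are the average of two or three independent determinations.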

[4] = Ratio of drug level in brain against plasma in Mongolian gerbil; format: ADME, organism-based, Meriones unguiculatus
[5] = Ratio of drug level in brain against plasma in rat; format: ADME, organism-based
[6] = test system: Meriones unguiculatus; assay: Inhibition of Mongolian gerbil foot-tapping at 6 hr time point at 1 mg/kg, po; format: functional; procedure, shortened: as §1
[7] = Oral bioavailability in rat; format: ADME, organism-based; details: in vivo
[8] = molecular target: T1, Substance-P receptor; details: CHO, 3 uM
[9] = Solubility in pH 7.4 buffer; format: physicochemical

T1 sequence (P25103 whole entry): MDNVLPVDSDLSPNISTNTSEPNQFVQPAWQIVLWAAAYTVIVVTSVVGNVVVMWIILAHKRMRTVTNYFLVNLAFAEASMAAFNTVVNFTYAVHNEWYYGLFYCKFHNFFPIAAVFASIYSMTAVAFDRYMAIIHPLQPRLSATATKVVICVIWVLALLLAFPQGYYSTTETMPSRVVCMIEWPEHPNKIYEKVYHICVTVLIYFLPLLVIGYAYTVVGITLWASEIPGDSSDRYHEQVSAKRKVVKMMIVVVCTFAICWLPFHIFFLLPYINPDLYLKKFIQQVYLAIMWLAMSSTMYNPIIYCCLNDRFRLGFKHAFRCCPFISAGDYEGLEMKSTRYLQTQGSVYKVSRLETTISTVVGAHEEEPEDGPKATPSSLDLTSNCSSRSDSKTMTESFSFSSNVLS

Row | Structure (SMILES) | inhibition in vivo at 1 mg/kg [1] | inhibition in vivo at 1 mg/kg [2] | pKi [3] | inhibition in vivo at 1 mg/kg [6] | also measured
1 | CCN1C[C@@](CO[C@H](C)c2cc(C(F)(F)F)cc(C(F)(F)F)c2)(c2ccc(F)cc2)NC1=O | 9% | 0% | 9.10 |  | 
2 | O=C1NC[C@](COCc2cc(C(F)(F)F)cc(C(F)(F)F)c2)(c2ccc(F)cc2)N1 |  |  | 7.05 |  | 
3 | O=C1NC[C@@](COCc2cc(C(F)(F)F)cc(C(F)(F)F)c2)(c2ccccc2)N1 | 54% | 12% | 8.22 |  | Kp [4]: 18; Kp [5]: 4
4 | C[C@@H](OC[C@@]1(c2ccc(F)cc2)CN(CC(N)=O)C(=O)N1)c1cc(C(F)(F)F)cc(C(F)(F)F)c1 | 14% | 20% | 9.40 |  | 
5 | C[C@@H](OC[C@@]1(c2ccccc2)CN(C)C(=O)N1)c1cc(C(F)(F)F)cc(C(F)(F)F)c1 | 86% | 62% | 9.30 | 31% | 
6 | O=C1NC[C@@](COCc2cc(C(F)(F)F)cc(C(F)(F)F)c2)(c2ccc(F)cc2)N1 | 22% | 55% | 8.57 | 51% | Kp [4]: 16; bioavailability [7]: 93%
7 | C[C@@H](OC[C@]1(c2ccccc2)CNC(=O)N1)c1cc(C(F)(F)F)cc(C(F)(F)F)c1 |  |  | 7.39 |  | 
8 | C[C@@H](OC[C@@]1(c2ccccc2)CNC(=O)N1)c1cc(C(F)(F)F)cc(C(F)(F)F)c1 | 35% | 57% | 9.22 | 48% | Kp [4]: 10; Kp [5]: 4.4; bioavailability [7]: 100%
9 | C[C@H](OC[C@]1(c2ccccc2)CNC(=O)N1)c1cc(C(F)(F)F)cc(C(F)(F)F)c1 |  |  |  |  | inhibition [8]: 22%
10 | C[C@@H](OC[C@@]1(c2ccc(F)cc2)CN(C)C(=O)N1)c1cc(C(F)(F)F)cc(C(F)(F)F)c1 | 65% | 57% | 8.44 | 63% | solubility [9]: 3 µM (≈ 1.39 µg/mL)
11 | CC(C)N1C[C@@](CO[C@H](C)c2cc(C(F)(F)F)cc(C(F)(F)F)c2)(c2ccccc2)NC1=O |  |  | 8.51 |  | 
12 | CCN1C[C@@](CO[C@H](C)c2cc(C(F)(F)F)cc(C(F)(F)F)c2)(c2ccccc2)NC1=O | 45% | 46% | 8.77 |  | 
13 | C[C@H](OC[C@@]1(c2ccccc2)CNC(=O)N1)c1cc(C(F)(F)F)cc(C(F)(F)F)c1 |  |  | 7.03 |  | 
14 | CN1CCC(N2CC(COCc3cc(C(F)(F)F)cc(C(F)(F)F)c3)(c3ccc(F)cc3)NC2=O)CC1 (stereo not drawn) | 3% | 0% | 9.40 |  | 
15 | O=C1NC(COCc2cc(C(F)(F)F)cc(C(F)(F)F)c2)(c2ccc(F)cc2)CN1C1CCNCC1 (stereo not drawn) | 0% | 0% | 9.05 |  | 
16 | C[C@@H](OC[C@@]1(c2ccc(F)cc2)CNC(=O)N1)c1cc(C(F)(F)F)cc(C(F)(F)F)c1 | 40% | 44% | 8.82 | 41% | 
17 | O=C1NC(COCc2cc(C(F)(F)F)cc(C(F)(F)F)c2)(c2ccc(F)cc2)CN1CCN1CCCC1 (stereo not drawn) | 2% | 0% |  | 0% | 
18 | O=C1NCC(COCc2cc(C(F)(F)F)cc(C(F)(F)F)c2)(c2ccc(F)cc2)N1 (stereo not drawn) |  |  | 8.35 |  | 
19 | O=C1NC(COCc2cc(C(F)(F)F)cc(C(F)(F)F)c2)(c2ccc(F)cc2)CN1C1CCOCC1 (stereo not drawn) | 22% | 0% | 8.20 |  | 
